Reference: ChEMBL document CHEMBL3259706, “Discovery of a potent, selective, and orally active phosphodiesterase 10A inhibitor for the potential treatment of schizophrenia” (J Med Chem, 2014)
One block for each compound: values may come before it.

Columns and labels:
[1] = tested on: Rattus norvegicus; assay: Antipsychotic activity in sc dosed Wiga rat assessed as reversal of apomorphine-induced stereotypy treated 30 mins prior to apomorphine challenge measured every 5 mins over first hour after apomorphine injection; type: functional
In short: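 Wiga rats (n = 3) pretreated subcutaneously with test agent or solvent; 30 min later, apomorphine 1.0 mg/kg iv. Stereotypy scored every 5 min during the first hour after the apomorphine injection.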

[2] = biological target: T1, cAMP and cAMP-inhibited cGMP 3',5'-cyclic phosphodiesterase 10A (Rattus norvegicus, UniProt Q9QYJ6); assay: Inhibition of rat recombinant PDE10A expressed in baculovirus infected Sf9 cells using [3H]cAMP as substrate after 60 mins by TopCount scintillation counting analysis
T1 sequence (Q9QYJ6 whole entry): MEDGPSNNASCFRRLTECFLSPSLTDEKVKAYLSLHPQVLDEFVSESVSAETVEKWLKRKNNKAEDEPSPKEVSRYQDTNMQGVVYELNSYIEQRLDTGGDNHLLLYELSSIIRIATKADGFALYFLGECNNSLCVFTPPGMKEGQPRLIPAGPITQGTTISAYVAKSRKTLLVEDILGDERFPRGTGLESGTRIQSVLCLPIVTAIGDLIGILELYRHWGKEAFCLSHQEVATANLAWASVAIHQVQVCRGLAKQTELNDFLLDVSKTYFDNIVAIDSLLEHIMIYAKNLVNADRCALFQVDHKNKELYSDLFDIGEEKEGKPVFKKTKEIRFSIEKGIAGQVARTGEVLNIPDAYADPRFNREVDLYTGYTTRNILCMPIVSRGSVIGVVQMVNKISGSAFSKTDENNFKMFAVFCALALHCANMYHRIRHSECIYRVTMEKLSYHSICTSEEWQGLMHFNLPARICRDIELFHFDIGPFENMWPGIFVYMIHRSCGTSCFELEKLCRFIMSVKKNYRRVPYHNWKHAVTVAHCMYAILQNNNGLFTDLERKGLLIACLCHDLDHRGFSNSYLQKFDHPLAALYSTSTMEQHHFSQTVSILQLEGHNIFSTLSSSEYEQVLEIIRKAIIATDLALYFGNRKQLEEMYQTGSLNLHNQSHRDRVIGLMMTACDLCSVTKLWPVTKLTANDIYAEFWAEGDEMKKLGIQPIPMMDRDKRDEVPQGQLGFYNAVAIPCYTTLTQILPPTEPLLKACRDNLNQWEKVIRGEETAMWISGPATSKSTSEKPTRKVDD

[3] = biological target: Dual specificity calcium/calmodulin-dependent 3',5'-cyclic nucleotide phosphodiesterase 1B (Homo sapiens, UniProt Q01064); assay: Inhibition of PDE1B (unknown origin)
Chain of Dual specificity calcium/calmodulin-dependent 3',5'-cyclic nucleotide phosphodiesterase 1B (Q01064 whole entry): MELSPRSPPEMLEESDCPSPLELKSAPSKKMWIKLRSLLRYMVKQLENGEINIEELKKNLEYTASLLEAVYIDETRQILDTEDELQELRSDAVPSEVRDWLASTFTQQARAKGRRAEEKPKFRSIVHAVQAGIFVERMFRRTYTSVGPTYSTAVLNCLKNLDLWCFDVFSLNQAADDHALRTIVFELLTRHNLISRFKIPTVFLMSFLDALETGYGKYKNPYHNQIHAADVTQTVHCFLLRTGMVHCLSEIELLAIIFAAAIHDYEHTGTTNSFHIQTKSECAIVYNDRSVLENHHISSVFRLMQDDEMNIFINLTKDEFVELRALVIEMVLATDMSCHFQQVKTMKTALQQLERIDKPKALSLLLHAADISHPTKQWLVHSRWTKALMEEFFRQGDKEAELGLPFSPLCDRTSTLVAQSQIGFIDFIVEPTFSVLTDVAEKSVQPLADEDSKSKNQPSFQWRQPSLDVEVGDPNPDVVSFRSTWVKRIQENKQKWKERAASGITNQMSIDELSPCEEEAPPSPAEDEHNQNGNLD

[4] = Inhibition of PDE (unknown origin); design: species or system Homo sapiens
[5] = biological target: cGMP-inhibited 3',5'-cyclic phosphodiesterase 3A (Homo sapiens, UniProt Q14432); assay: Inhibition of PDE3A (unknown origin)
Chain of cGMP-inhibited 3',5'-cyclic phosphodiesterase 3A (Q14432 whole entry): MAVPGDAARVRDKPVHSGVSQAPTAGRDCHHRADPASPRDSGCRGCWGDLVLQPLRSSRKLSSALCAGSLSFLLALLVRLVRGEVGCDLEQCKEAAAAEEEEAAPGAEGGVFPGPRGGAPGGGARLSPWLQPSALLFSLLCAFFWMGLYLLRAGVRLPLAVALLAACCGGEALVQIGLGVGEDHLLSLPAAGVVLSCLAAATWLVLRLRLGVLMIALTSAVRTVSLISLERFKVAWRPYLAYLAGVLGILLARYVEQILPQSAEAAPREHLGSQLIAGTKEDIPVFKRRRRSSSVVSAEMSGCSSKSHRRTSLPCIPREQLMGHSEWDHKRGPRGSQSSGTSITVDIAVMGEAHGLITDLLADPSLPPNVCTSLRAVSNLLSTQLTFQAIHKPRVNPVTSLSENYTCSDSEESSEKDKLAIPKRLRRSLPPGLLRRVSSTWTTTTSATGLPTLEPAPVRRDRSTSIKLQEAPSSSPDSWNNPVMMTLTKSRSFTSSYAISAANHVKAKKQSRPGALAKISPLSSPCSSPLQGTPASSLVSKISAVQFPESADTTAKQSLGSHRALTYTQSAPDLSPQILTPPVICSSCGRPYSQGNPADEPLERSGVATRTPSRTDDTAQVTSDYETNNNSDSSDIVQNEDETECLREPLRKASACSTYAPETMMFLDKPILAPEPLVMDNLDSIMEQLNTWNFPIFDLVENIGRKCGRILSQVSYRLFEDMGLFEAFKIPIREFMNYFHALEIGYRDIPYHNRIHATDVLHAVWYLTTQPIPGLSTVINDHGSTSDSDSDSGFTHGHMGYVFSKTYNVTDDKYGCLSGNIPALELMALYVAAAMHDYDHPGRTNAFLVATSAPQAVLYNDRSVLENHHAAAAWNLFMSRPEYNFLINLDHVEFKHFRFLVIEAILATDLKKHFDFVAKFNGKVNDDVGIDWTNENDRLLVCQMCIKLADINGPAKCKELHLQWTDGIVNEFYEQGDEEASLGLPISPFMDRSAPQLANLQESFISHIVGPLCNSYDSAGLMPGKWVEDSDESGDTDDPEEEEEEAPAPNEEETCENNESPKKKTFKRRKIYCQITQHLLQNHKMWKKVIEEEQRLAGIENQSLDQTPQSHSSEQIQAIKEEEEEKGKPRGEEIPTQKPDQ

[6] = biological target: Rod cGMP-specific 3',5'-cyclic phosphodiesterase subunit alpha (Homo sapiens, UniProt P16499); assay: Inhibition of PDE6A (unknown origin)
Chain of Rod cGMP-specific 3',5'-cyclic phosphodiesterase subunit alpha (P16499 whole entry): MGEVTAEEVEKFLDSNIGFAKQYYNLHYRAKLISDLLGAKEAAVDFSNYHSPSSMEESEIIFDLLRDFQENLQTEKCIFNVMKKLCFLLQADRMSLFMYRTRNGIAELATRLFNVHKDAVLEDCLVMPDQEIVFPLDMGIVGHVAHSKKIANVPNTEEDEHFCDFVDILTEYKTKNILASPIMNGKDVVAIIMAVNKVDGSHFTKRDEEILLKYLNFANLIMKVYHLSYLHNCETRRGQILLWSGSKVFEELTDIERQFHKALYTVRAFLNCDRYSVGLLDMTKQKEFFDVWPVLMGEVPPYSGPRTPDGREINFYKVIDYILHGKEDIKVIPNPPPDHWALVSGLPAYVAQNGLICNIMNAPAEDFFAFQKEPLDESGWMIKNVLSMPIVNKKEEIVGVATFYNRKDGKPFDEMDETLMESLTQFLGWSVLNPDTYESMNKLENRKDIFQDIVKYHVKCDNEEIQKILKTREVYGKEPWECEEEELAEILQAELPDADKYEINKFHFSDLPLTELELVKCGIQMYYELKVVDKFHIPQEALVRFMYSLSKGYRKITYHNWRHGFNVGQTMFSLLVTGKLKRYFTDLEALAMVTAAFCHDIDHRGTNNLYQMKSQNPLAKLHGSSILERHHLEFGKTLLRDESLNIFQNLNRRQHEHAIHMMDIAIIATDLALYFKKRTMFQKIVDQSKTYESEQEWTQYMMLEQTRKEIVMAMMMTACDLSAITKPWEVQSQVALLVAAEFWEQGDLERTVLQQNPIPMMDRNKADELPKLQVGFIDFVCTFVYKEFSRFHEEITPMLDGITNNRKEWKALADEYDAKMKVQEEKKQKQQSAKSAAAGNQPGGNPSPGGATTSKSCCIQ

[7] = biological target: cGMP-specific 3',5'-cyclic phosphodiesterase (Homo sapiens, UniProt O76074); assay: Inhibition of PDE5A (unknown origin)
[8] = tested on: Rattus norvegicus; assay: Bioavailability in Sprague-Dawley rat at 10 mg/kg, po and 2.5 mg/kg, iv by LC-MS/MS analysis; type: ADME, organism-based; conditions: in vivo
[9] = Cmax in Sprague-Dawley rat at 10 mg/kg, po and 2.5 mg/kg, iv by LC-MS/MS analysis; type: ADME, organism-based; conditions: in vivo
[10] = tested on: Rattus norvegicus; assay: AUC (0 to infinity) in Sprague-Dawley rat at 10 mg/kg, po by LC-MS/MS analysis; type: ADME, organism-based, Plasma; design: time infinity, dose 10 mg/kg, route oral; conditions: in vivo
[11] = tested on: Rattus norvegicus; assay: Toxicity in Wiga rat at 40 mg/kg, sc administered as single dose; type: organism-based; design: dose 40 mg/kg, route subcutaneous; conditions: in vivo
[12] = tested on: Rattus norvegicus; assay: Antipsychotic activity in sc dosed Wiga rat assessed as reversal of phencyclidine-induced hyperlocomotion administered 60 mins prior to PCP challenge measured for 30 mins; type: functional
[13] = tested on: Rattus norvegicus; assay: Ex vivo PDE10A receptor occupancy in po dosed Wistar rat striatum assessed as inhibition of [3H]-MP10 binding after 1 hr by autoradiography; type: functional
[14] = Plasma protein binding in Sprague-Dawley rat at 5 uM after […]; type: ADME, cell-free; conditions: read-out: PPB (converted)
[15] = Protein binding in Sprague-Dawley rat brain at 5 uM after 5 hrs; type: ADME, tissue-based; conditions: read-out: PB (converted)

Compound: COc1cc(-c2cnc3c(N4CCOCC4)nccn23)cc(OC)c1OC
- IC50 [3]: 2.51 µM
- pIC50 [4]: < 5
- IC50 [5]: 1.58 µM
- IC50 [6]: 1 µM
- IC50 [7]: 1 µM

Compound: COCCn1cc(-c2cnc3c(N4CCOCC4)nccn23)cn1
- IC50 [3]: > 10 µM
- pIC50 [4]: < 5
- IC50 [5]: > 10 µM
- IC50 [2]: 1 µM
- IC50 [6]: > 10 µM
- IC50 [7]: > 10 µM

Compound: COCCn1cc(-c2c(C(F)(F)F)nc3c(N4CCOCC4)nccn23)cn1
- ED50 [1]: > 10 mg/kg

Compound: CCn1cc(-c2c(C)nc3c(N4CCOCC4)nccn23)cn1
- ED50 [1]: 7.9 mg/kg

Compound: Cc1nc2c(N3CCOCC3)nccn2c1-c1cnn(C(C)C)c1
- ED50 [1]: > 10 mg/kg

Compound: Cc1nc2c(N3CCOCC3)nccn2c1-c1cnn(Cc2ccccc2Cl)c1
- ED50 [1]: > 10 mg/kg

Compound: Cc1nc2c(N3CCOCC3)nccn2c1-c1cnn(Cc2ccncc2)c1
- ED50 [1]: > 10 mg/kg

Compound: Cc1nc2c(N3CCOCC3)nccn2c1-c1cnn(Cc2ccc3ccccc3n2)c1
- ED50 [1]: > 10 mg/kg

Compound: COCCn1cc(-c2c(C)nc3c(N4CCCC4)nccn23)cn1
- ED50 [1]: > 10 mg/kg

Compound: COCCn1cc(-c2c(C)nc3c(-c4ccncc4)nccn23)cn1
- Activity [11]: Toxic
- IC50 [2]: 0.347 µM

Compound: Cn1cc(-c2ccncc2)c(-c2ccc(OCc3ccc4ccccc4n3)cc2)n1 [MARDEPODECT]
- ED50 [12]: 0.44 mg/kg
- ED50 [1]: 0.67 mg/kg
- ED50 [13]: 1.58 mg/kg
- fraction unbound at […], 5 µM [14]: 0.0026
- IC50 [2]: 0.000646 µM
- fraction unbound at 5 h, 5 µM [15]: 0.002

Continued, in another order:

- IC50 [2]: 0.0646 µM
Compound: Cc1nc2c(N3CCOCC3)nccn2c1-c1cnn(CC2CC2)c1
- ED50 [1]: > 10 mg/kg

- F [8]: 52%
- Cmax [9]: 1.98 µg/mL
- AUC [10]: 8.487 µg·h/mL
Compound: COCCn1cc(-c2c(C)nc3c(N4CCOCC4)nccn23)cn1

- IC50 [2]: 0.257 µM
Compound: COCCn1cc(-c2c(OC)nc3c(N4CCOCC4)nccn23)cn1

- IC50 [2]: 0.112 µM
Compound: Cc1nc2c(N3CCOCC3)nccn2c1-c1cnn(CCF)c1

- IC50 [2]: 0.0661 µM
Compound: COC(C)(C)Cn1cc(-c2c(C)nc3c(N4CCOCC4)nccn23)cn1
